Laboratory results from ChEMBL document CHEMBL3259684, “Dual inhibition of the α-glucosidase and butyrylcholinesterase studied by molecular field topology analysis” (Eur J Med Chem, 2014).

Tests used:
Cholinesterase = Cholinesterase (Homo sapiens, UniProt P06276); experiment: Inhibition of BChE (unknown origin) using BCh iodide as substrate preincubated for 15 mins prior to substrate addition measured after 10 mins by Ellman's method
[1] = Inhibition of yeast alpha-glucosidase type 3 using p-nitrophenyl-alpha-D-glucopyranoside as substrate preincubated with substrate for 5 mins prior to enzyme challenge for 30 mins by absorbance analysis; set-up: species or system Saccharomyces cerevisiae
Outline: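 Yeast enzyme at 0.1 units/ml in pH 6.8 potassium phosphate/MgCl2 buffer; substrate stock 6 mmol/L. Compound (sample solution 0.6 mg/ml in DMSO) mixed with buffer, water and substrate, held 5 min at 37 °C, then enzyme added; reaction 30 min at 37 °C, stopped with 0.4 mol/L glycine buffer pH 10; p-nitrophenol read at 410 nm. Deoxynojirimycin as reference inhibitor.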

Chain of Cholinesterase (P06276 whole entry): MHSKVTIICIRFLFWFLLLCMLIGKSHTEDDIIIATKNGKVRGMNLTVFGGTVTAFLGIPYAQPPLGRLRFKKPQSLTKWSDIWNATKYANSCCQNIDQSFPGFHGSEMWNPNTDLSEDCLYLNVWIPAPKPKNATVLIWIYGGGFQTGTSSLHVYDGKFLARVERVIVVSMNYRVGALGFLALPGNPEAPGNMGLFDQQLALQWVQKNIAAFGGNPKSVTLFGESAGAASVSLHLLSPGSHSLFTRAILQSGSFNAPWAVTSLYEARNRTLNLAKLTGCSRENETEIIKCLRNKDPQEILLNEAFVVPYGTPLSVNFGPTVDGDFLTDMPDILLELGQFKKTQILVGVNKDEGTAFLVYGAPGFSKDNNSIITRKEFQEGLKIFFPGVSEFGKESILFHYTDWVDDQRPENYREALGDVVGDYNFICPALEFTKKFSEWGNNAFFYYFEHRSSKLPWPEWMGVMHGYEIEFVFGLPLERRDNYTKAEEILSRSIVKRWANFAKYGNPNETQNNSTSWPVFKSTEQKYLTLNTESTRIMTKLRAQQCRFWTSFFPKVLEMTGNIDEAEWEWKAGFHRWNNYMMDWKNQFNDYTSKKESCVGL

`Oc1ccc(C2=Nc3ccccc3SC(c3cccc(O)c3)C2)cc1` (stereo unspecified) showed an IC50 (Cholinesterase) of 4.7 µM.
In the case of `Brc1ccc(-n2cc(-c3ccccc3)nn2)cc1`, the IC50 [1] is reported as 409 µM and the IC50 (Cholinesterase) is reported as 375 µM.
In the case of `COc1cccc(/C=C/C(=O)c2ccccc2O)c1`, the IC50 [1] is reported as 130 µM.
In the case of `CC(=O)c1ccccc1-n1cc(-c2ccccc2)nn1`, the IC50 [1] is reported as 313 µM and the IC50 (Cholinesterase) is reported as 295 µM.
In the case of `O=C(/C=C/c1ccc([N+](=O)[O-])cc1)c1ccccc1`, the IC50 [1] is reported as 3850 µM and the IC50 (Cholinesterase) is reported as 32 µM.
Compound `Cc1ccc(C2CC(c3cccc(O)c3)=Nc3ccccc3S2)c(C)c1` (stereo unspecified) has an IC50 (Cholinesterase) of 19.7 µM.
In the case of `c1ccc(C2=Nc3ccccc3SC(c3ccccc3)C2)cc1` (stereo unspecified), the IC50 [1] is reported as 33 µM.
In the case of `O=[N+]([O-])c1ccc(C2CC(c3ccccc3O)=Nc3ccccc3S2)cc1` (stereo unspecified), the IC50 (Cholinesterase) is reported as 57 µM.
Compound `O=C(/C=C/c1ccccc1O)c1ccccc1` has an IC50 (Cholinesterase) of 105 µM.
In the case of `N#Cc1cc([N+](=O)[O-])ccc1-n1cc(C2(O)CCCCC2)nn1`, the IC50 [1] is reported as 49.7 µM and the IC50 (Cholinesterase) is reported as 42.4 µM.
With `O=C(/C=C/c1ccccc1O)c1ccccc1O` the IC50 [1] was 49.4 µM and the IC50 (Cholinesterase) was 13 µM.
Compound `Oc1ccc(C2=Nc3ccccc3SC(c3cccs3)C2)cc1` (stereo unspecified) has an IC50 (Cholinesterase) of 3.97 µM.
Compound `O=C(/C=C/c1ccc2c(c1)OCO2)c1ccccc1` has an IC50 [1] of 1870 µM.
In the case of `COc1cccc(-n2cc(C3(O)CCCCC3)nn2)c1`, the IC50 [1] is reported as 245 µM and the IC50 (Cholinesterase) is reported as 83.3 µM.
`O=C(On1cc(C2(O)CCCCC2)nn1)c1ccccc1` showed an IC50 [1] of 1090 µM and an IC50 (Cholinesterase) of 248 µM.
For `Cc1ccc(C2CC(c3ccccc3O)=Nc3ccccc3S2)cc1` (stereo unspecified), the IC50 [1] was 12 µM and the IC50 (Cholinesterase) was 14 µM.
`CC(=O)c1ccc(-n2cc(C3(O)CCCCC3)nn2)cc1` gave an IC50 [1] of 1560 µM and an IC50 (Cholinesterase) of 450 µM.
For `Clc1ccccc1-n1cc(-c2ccccc2)nn1`, the IC50 [1] was 57.2 µM and the IC50 (Cholinesterase) was 41.3 µM.
For `O=C(/C=C/c1ccccc1)c1ccccc1O` [2'-HYDROXYCHALCONE], the IC50 [1] was 15 µM and the IC50 (Cholinesterase) was 84 µM.
`Oc1ccccc1C1=Nc2ccccc2SC(c2ccc(Cl)cc2)C1` (stereo unspecified) gave an IC50 [1] of 18 µM.
Work on `Clc1ccc(-n2cc(-c3ccccc3)nn2)cc1` yielded an IC50 [1] of 378 µM and an IC50 (Cholinesterase) of 555 µM.
`CCCCCCCCCCCCCCCCn1cc(-c2ccccc2)nn1` gave an IC50 [1] of 370 µM and an IC50 (Cholinesterase) of 454 µM.
`O=[N+]([O-])c1cccc(-n2cc(-c3ccccc3)nn2)c1` showed an IC50 [1] of 520 µM and an IC50 (Cholinesterase) of 499 µM.
Work on `CC(=O)c1cccc(-n2cc(-c3ccccc3)nn2)c1` yielded an IC50 [1] of 265 µM and an IC50 (Cholinesterase) of 451 µM.
For `O=[N+]([O-])c1ccc(-n2cc(C3(O)CCCCC3)nn2)cc1`, the IC50 [1] was 320 µM and the IC50 (Cholinesterase) was 409 µM.
Compound `CCSc1ccccc1-c1cnc(-c2ccsc2)[nH]1` has an IC50 (Cholinesterase) of 0.1 µM.
Work on `COc1cccc(/C=C/C(=O)c2ccc(N)cc2)c1` yielded an IC50 [1] of 93 µM.
In the case of `CCCCCCCCCCCCCCCCn1cc(C2(O)CCCCC2)nn1`, the IC50 [1] is reported as 1190 µM and the IC50 (Cholinesterase) is reported as 500 µM.
`O=C(/C=C/c1ccccc1)c1ccccc1` [CHALCONE] gave an IC50 (Cholinesterase) of 87 µM.
Compound `CCCCCCCCc1ccc(-n2cc(C3(O)CCCCC3)nn2)cc1` has an IC50 [1] of 658 µM and an IC50 (Cholinesterase) of 43.6 µM.
With `Nc1ccc(C(=O)/C=C/c2ccccc2Br)cc1` the IC50 (Cholinesterase) was 26 µM.
`O=[N+]([O-])c1ccc(-n2cc(-c3ccccc3)nn2)cc1` gave an IC50 [1] of 235 µM and an IC50 (Cholinesterase) of 250 µM.
Work on `OC1(c2cn(-c3ccc(Cl)cc3)nn2)CCCCC1` yielded an IC50 [1] of 1390 µM and an IC50 (Cholinesterase) of 294 µM.
With `O=C(/C=C/c1ccc2c(c1)OCO2)c1ccccc1O` the IC50 [1] was 151 µM.
`O=[N+]([O-])c1ccccc1-n1cc(-c2ccccc2)nn1` gave an IC50 [1] of 6760 µM.
`c1ccc(C2=Nc3ccccc3SC(c3cccs3)C2)cc1` (stereo unspecified) gave an IC50 (Cholinesterase) of 9.1 µM.
For `OC1(c2cn(-c3ccncc3)nn2)CCCCC1`, the IC50 [1] was 520 µM and the IC50 (Cholinesterase) was 385 µM.
In the case of `COC(=O)Cn1cc(C2(O)CCCCC2)nn1`, the IC50 [1] is reported as 255 µM and the IC50 (Cholinesterase) is reported as 362 µM.
In the case of `COc1ccc(/C=C/C(=O)c2ccccc2)cc1` [4-METHOXY CHALCONE], the IC50 (Cholinesterase) is reported as 42 µM.
Work on `OC1(c2cn(-c3ccccc3Cl)nn2)CCCCC1` yielded an IC50 [1] of 370 µM and an IC50 (Cholinesterase) of 430 µM.
With `OC1(c2cn(-c3cccc(Cl)c3)nn2)CCCCC1` the IC50 [1] was 1390 µM and the IC50 (Cholinesterase) was 512 µM.
Compound `O=[N+]([O-])c1ccccc1-n1cc(C2(O)CCCCC2)nn1` has an IC50 [1] of 1710 µM and an IC50 (Cholinesterase) of 333 µM.
With `CC(=O)c1cccc(-n2cc(C3(O)CCCCC3)nn2)c1` the IC50 [1] was 320 µM and the IC50 (Cholinesterase) was 452 µM.
Work on `Oc1ccccc1C1=Nc2ccccc2SC(c2ccc(F)cc2)C1` (stereo unspecified) yielded an IC50 [1] of 12 µM and an IC50 (Cholinesterase) of 14 µM.
`O=[N+]([O-])c1cccc(-n2cc(C3(O)CCCCC3)nn2)c1` showed an IC50 [1] of 862 µM and an IC50 (Cholinesterase) of 585 µM.
In the case of `Oc1ccccc1C1=Nc2ccccc2SC(c2ccccc2)C1` (stereo unspecified), the IC50 [1] is reported as 12.8 µM and the IC50 (Cholinesterase) is reported as 62 µM.
In the case of `COC(=O)Cc1ccc(-n2cc(C3(O)CCCCC3)nn2)cc1`, the IC50 [1] is reported as 812 µM and the IC50 (Cholinesterase) is reported as 568 µM.
Work on `Cc1ccc(-n2cc(C3(O)CCCCC3)nn2)c(Cl)c1` yielded an IC50 [1] of 366 µM and an IC50 (Cholinesterase) of 65.5 µM.
With `OC1(c2cn(-c3ccc(Br)cc3)nn2)CCCCC1` the IC50 [1] was 325 µM and the IC50 (Cholinesterase) was 298 µM.
With `COc1ccccc1/C=C/C(=O)c1ccccc1` the IC50 (Cholinesterase) was 27 µM.
In the case of `COc1ccc(C2CC(c3ccccc3O)=Nc3ccccc3S2)cc1` (stereo unspecified), the IC50 [1] is reported as 11.9 µM.
With `COc1cccc(/C=C/C(=O)c2ccccc2)c1` the IC50 [1] was 151 µM and the IC50 (Cholinesterase) was 32 µM.
In the case of `COc1ccc(C(=O)/C=C/c2ccc(N)cc2)cc1`, the IC50 [1] is reported as 20.2 µM.
